# Article PMC8516733 (Biomedicine & pharmacotherapy = Biomedecine & …, 2021)
# Values joined by “and” are separate entries in the source; they are usually repeats but may differ in a detail not shown here. Equal values may be shown once. “Also recorded” adds a separate entry of the source.
# Experiments:
# [1] = biological target: T1, cloned rat kappa opioid receptors (Rattus norvegicus, UniProt P34975); experiment: cell-based; type: cell-based
# [2] = biological target: T1, cloned rat kappa opioid receptors; type: biochemical
# [3] = biological target: cloned rat κappa opioid receptors (Rattus norvegicus, UniProt P34975); experiment: Adenylyl cyclase assay; type: cell-based; details: relative to Dyn (1–13)NH2; 50 μM forskolin
# Method in brief: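 CHO cells stably expressing the receptor were washed twice in F12 medium and labelled for 4 h with 12 μCi [3H]adenine. They were then incubated 40 min at 37 °C with forskolin, peptidase inhibitors (10 μM bestatin, 30 μM captopril, 50 μM l-leucyl-l-leucine) and test compound at 0.1–10,000 nM in 10-fold steps. The reaction was stopped with SDS/cAMP, then perchloric acid. [3H]cAMP was counted by scintillation, with [14C]cAMP used for recovery and crossover correction.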
# KOR = details: cited from earlier work; for Duration of action in vivo: after a single dose
# Chain of cloned rat κappa opioid receptors (P34975 whole entry): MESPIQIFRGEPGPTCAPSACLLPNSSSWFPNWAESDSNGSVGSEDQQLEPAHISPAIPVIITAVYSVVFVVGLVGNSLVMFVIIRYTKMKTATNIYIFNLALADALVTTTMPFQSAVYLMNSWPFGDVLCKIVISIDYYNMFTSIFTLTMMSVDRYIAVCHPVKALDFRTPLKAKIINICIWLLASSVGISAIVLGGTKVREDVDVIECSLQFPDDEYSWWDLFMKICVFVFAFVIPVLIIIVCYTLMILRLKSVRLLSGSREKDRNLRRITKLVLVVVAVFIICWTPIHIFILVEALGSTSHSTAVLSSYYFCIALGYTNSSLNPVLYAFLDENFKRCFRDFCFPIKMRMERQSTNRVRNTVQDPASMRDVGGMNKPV
# T1 sequence (P34975 whole entry): as above
compound,measurement,setting,value
"CC1C2Cc3ccc(O)cc3C1(C)CCN2CC1CC1 (single isomer, unassigned; (+)) [(+)-Cyclazocine, (+)-cyclazocine]",Effect of the compound alone on FMP fluorescence,[1],did not affect FMP fluorescence
"[N-Benzyl-Tyr^1,Dap(Ac)^8]Dyn A(1–11) amide [JVA 3416]","Efficacy, FMP blue",[1],0.48 and 0.48 ± 0.10
same,"Efficacy, [35S]GTPγS",[2],0.26 ± 0.06
same,"Efficacy, adenylyl cyclase",[3],1.0
"Oc1ccc2c3c1O[C@H]1c4[nH]c5c(c4C[C@@]4(O)[C@@H](C2)N(CC2CC2)CC[C@]314)C[C@@]1(O)[C@H]2Cc3ccc(O)c4c3[C@@]1(CCN2CC1CC1)[C@H]5O4 [nor-BNI, nor-binaltorphimine]",Effect of the compound alone on FMP fluorescence,[1],Neither zyklophin nor nor-BNI alone influenced FMP fluorescence
same,Duration of action in vivo,KOR,lasting weeks after a single dose
zyklophin-(1–8) [JVA 3413],"Efficacy, FMP blue",[1],0.22 ± 0.04
same,"Efficacy, [35S]GTPγS",[2],0.07 ± 0.14
same,"Efficacy, adenylyl cyclase",[3],0.35
"CC(C)=CCN1CCC2(C)c3cc(O)ccc3CC1C2C (stereo not drawn) [Pentazocine, pentazocine]",Efficacy (relative),[1],0.44 ± 0.04
same,IC50,[1],26.6 nM
"[N-BenzylTyr^1,cyclo(D-Asp^5,Dap^8]Dyn (1–11) amide [Zyklophin]",Effect of the compound alone on FMP fluorescence,[1],Neither zyklophin nor nor-BNI alone influenced FMP fluorescence; also recorded: did not elicit a significant reduction in FMP fluorescence
same,"Efficacy, FMP blue",[1],0
same,Kb,"[1]; read-out: KB from Schild regression, antagonism of U50,488",564 nM
same,"Efficacy, [35S]GTPγS",[2],0
same,"Efficacy, adenylyl cyclase",[3],0.23
same,Duration of antagonism,KOR; after systemic administration,less than 12 h
[N-Methyl-Tyr^1]zyklophin [JVA 3418],"Efficacy, FMP blue",[1],0.14 ± 0.03
same,"Efficacy, [35S]GTPγS",[2],0.10 ± 0.10
same,"Efficacy, adenylyl cyclase",[3],0.58
CC(C)[C@@H](CN1CC[C@@](C)(c2cccc(O)c2)[C@@H](C)C1)NC(=O)[C@H]1Cc2ccc(O)cc2CN1 [JDTic],Duration of action in vivo,KOR,lasting weeks after a single dose
[N-Allyl-Tyr^1]zyklophin [JVA 3419],"Efficacy, FMP blue",[1],0.15 ± 0.04
same,"Efficacy, [35S]GTPγS",[2],0.07 ± 0.17
same,"Efficacy, adenylyl cyclase",[3],0.33
